Columns and labels:
[1] = folding enthalpy; higher = less favourable; fluorescence melt of hairpins on a sequencing array, two-state fit; conditions: sodium 0.088 M
Summary of the method: (§1)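 Folding enthalpy and melting temperature come from bootstrapped two-state fits to Cy3 fluorescence of library hairpins carrying annealed Cy3 and quencher oligos on a sequenced MiSeq flow cell. Imaging was done in 50 mM Na-HEPES pH 8.0, 25 mM NaCl, stepping by 2.5 °C up to 60 °C, and signals were normalised to pre-quench Cy3 and to control constructs. Results of four replicates were combined by inverse variance, and fitted temperatures were raised by 9.35 °C to match UV melts.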

[2] = melting temperature; fluorescence melt of hairpins on a sequencing array, two-state fit, raised by 9.35 °C to match UV melts; conditions: sodium 0.088 M
Summary of the method: as §1

GCAACGCGAAAGCGCAGC ((..(((....)))..))
folding enthalpy [1]: -11.7 kcal/mol | Tm [2]: 48.1 °C

GATCTGTCGACAGATC ((((((....))))))
folding enthalpy [1]: -49.6 kcal/mol | Tm [2]: 55.1 °C

GATCACGGAGGTGATC ((((((....))))))
folding enthalpy [1]: -37.9 kcal/mol | Tm [2]: 64.3 °C

GGGCAGGGAAACCTACCC (((.(((....))).)))
folding enthalpy [1]: -29.2 kcal/mol | Tm [2]: 45.5 °C

CGCCACGGAAACGTAGCG (((.(((....))).)))
folding enthalpy [1]: -37.7 kcal/mol | Tm [2]: 50.1 °C

GCTACCGAAAGGTCTAGC ((((((....)))..)))
folding enthalpy [1]: -14.9 kcal/mol | Tm [2]: 36.6 °C

GATCAAATATTTGATC ((((((....))))))
folding enthalpy [1]: -48.2 kcal/mol | Tm [2]: 47.1 °C

GTTTGCGGAAACGTGAAC (((..((....))..)))
folding enthalpy [1]: -30.7 kcal/mol | Tm [2]: 41.2 °C

GGATCTCGAAAGAGCTCC (((.(((....))).)))
folding enthalpy [1]: -31.7 kcal/mol | Tm [2]: 44.5 °C

GATCGGTTGCCCGATC ((((((....))))))
folding enthalpy [1]: -32.5 kcal/mol | Tm [2]: 57.2 °C

GGGCACCGAAAGGTCCC (((.(((....))))))
folding enthalpy [1]: -34 kcal/mol | Tm [2]: 54.5 °C

GGCTAAGCGAAAGCTGCC (((..(((....))))))
folding enthalpy [1]: -23.7 kcal/mol | Tm [2]: 54.6 °C

GATCGTTCTCACGATC ((((((....))))))
folding enthalpy [1]: -40.8 kcal/mol | Tm [2]: 54.8 °C

GATCTGTGTCCAGATC ((((((....))))))
folding enthalpy [1]: -31.8 kcal/mol | Tm [2]: 49.2 °C

GATCCGAGACGGATC ((((((...))))))
folding enthalpy [1]: -39.9 kcal/mol | Tm [2]: 55.8 °C

GACGCAGAAATGCGTC ((((((....))))))
folding enthalpy [1]: -35.9 kcal/mol | Tm [2]: 68.5 °C

GGTATCGAAAGATCGACC ((((((....)))..)))
folding enthalpy [1]: -16.9 kcal/mol | Tm [2]: 27.8 °C

GGCCAAGGAAACCTGGCC (((((.(....).)))))
folding enthalpy [1]: -42.3 kcal/mol | Tm [2]: 57.3 °C

GCTGTCGAAAGACAAAGC ((((((....)))..)))
folding enthalpy [1]: -23.9 kcal/mol | Tm [2]: 48.9 °C

GCTTATACGAAAGTAAGC (((..(((....))))))
folding enthalpy [1]: -21.5 kcal/mol | Tm [2]: 37.4 °C

GTGCCACGAAAGTGACAC (((.(((....))).)))
folding enthalpy [1]: -40.9 kcal/mol | Tm [2]: 56.5 °C

GCAACGCGAAAGCTTAGC ((.(.((....)).).))
folding enthalpy [1]: -7.66 kcal/mol | Tm [2]: 28.5 °C

GGGTGGCCGAAAGGCCCC (((..(((....))))))
folding enthalpy [1]: -11.8 kcal/mol | Tm [2]: 54.2 °C

GCTACCGAAAGGTAAAGC ((((((....)))..)))
folding enthalpy [1]: -19.8 kcal/mol | Tm [2]: 46.8 °C

GATCTCGTCCGAGATC ((((((....))))))
folding enthalpy [1]: -38.4 kcal/mol | Tm [2]: 60.5 °C

GATCATACTTATGATC ((((((....))))))
folding enthalpy [1]: -37 kcal/mol | Tm [2]: 48.5 °C

GTGAGAGGAAACTCTTAC ((.((((....)))).))
folding enthalpy [1]: -30.9 kcal/mol | Tm [2]: 38.2 °C

GGCATAGGAAACTATGCC (((((((....)))))))
folding enthalpy [1]: -39.5 kcal/mol | Tm [2]: 64.9 °C

GATCGTTTCAACGATC ((((((....))))))
folding enthalpy [1]: -42 kcal/mol | Tm [2]: 59.7 °C

GATCAGTGAGCTGATC ((((((....))))))
folding enthalpy [1]: -36.1 kcal/mol | Tm [2]: 56.2 °C

GTCGTCGAAAGACCGAC ((((((....))).)))
folding enthalpy [1]: -23.5 kcal/mol | Tm [2]: 50.7 °C

GAACGCGGAAACGTGTTC ((((.((....)).))))
folding enthalpy [1]: -37.7 kcal/mol | Tm [2]: 56 °C

GCCTTGCGAAAGCCACGC ((.(.((....)).).))
folding enthalpy [1]: -7.87 kcal/mol | Tm [2]: 46.8 °C

GCTTAGCGAAAGCTAGGC ((.((((....)))).))
folding enthalpy [1]: -28.3 kcal/mol | Tm [2]: 60.4 °C

GATCTATATTAGATC ((((((...))))))
folding enthalpy [1]: -26.1 kcal/mol | Tm [2]: 40.9 °C

GTAAGCGGAAACGTTTAC ((((.((....)).))))
folding enthalpy [1]: -28.2 kcal/mol | Tm [2]: 43 °C

GTAATGGGAAACCATCAC ((.((((....)))).))
folding enthalpy [1]: -17.7 kcal/mol | Tm [2]: 28.8 °C

GCTTCGCGAAAGCTATGC ((.(.((....)).).))
folding enthalpy [1]: -13.4 kcal/mol | Tm [2]: 43.5 °C

GATCAACGTTTGATC ((((((...))))))
folding enthalpy [1]: -26.1 kcal/mol | Tm [2]: 40.1 °C

ACCATGAAAATGGT (((((....)))))
folding enthalpy [1]: -20.3 kcal/mol | Tm [2]: 46.6 °C

GGCGTGCGAAAGCAGCC (((.(((....))))))
folding enthalpy [1]: -26.9 kcal/mol | Tm [2]: 67.8 °C

GGGACTCGAAAGAGCCCC (((.(((....))).)))
folding enthalpy [1]: -34.6 kcal/mol | Tm [2]: 57.1 °C

GTATTTCGAAAGAATAC (((.(((....))))))
folding enthalpy [1]: -14.1 kcal/mol | Tm [2]: 31.1 °C

GCTACCCGAAAGGGCAGC (((.(((....))).)))
folding enthalpy [1]: -32.9 kcal/mol | Tm [2]: 57.8 °C

GGGTCAGGAAACTGGCCC (((.(((....))).)))
folding enthalpy [1]: -41.8 kcal/mol | Tm [2]: 60.4 °C

GGGCACGGAAACGTACCC (((.(((....))).)))
folding enthalpy [1]: -40.1 kcal/mol | Tm [2]: 51.4 °C
